From ChEMBL document CHEMBL3867452, “Acylphloroglucinolated Catechin and Phenylethyl Isocoumarin Derivatives from Agrimonia pilosa” (J Nat Prod, 2016)

Tests used:
BV-2 = experiment: Inhibition of LPS-induced NO production in mouse BV2 cells preincubated for 1 hr followed by LPS addition measured after 24 hrs by Griess assay; type: functional, cell-based
Procedure, shortened: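 BV2 cells seeded at 4 × 10^4 cells/well. Compounds were dissolved in DMSO, final DMSO under 0.1%. Pretreatment lasted 1 h, then LPS 500 ng/mL was added and cells incubated 24 h. Nitrite in the medium was measured by Griess assay. IC50 given as mean ± SD of three experiments; ω-nitro-L-arginine methyl ester served as positive control.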

Mus musculus = organism: Mus musculus; experiment: Cytotoxicity against mouse BV2 cells assessed as reduction in cell viability after 24 hrs by MTT assay; type: toxicity, cell-based; conditions: bv-2, 24 h
Procedure, shortened: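 BV2 microglia kept in DMEM with 10% FBS, penicillin 100 IU/mL and streptomycin, at 37.8 °C under 5% CO2. Cells were incubated 24 h in 96-well plates. Medium was then replaced with MTT 0.2 mg/mL for 3 h at 37.8 °C, and formazan was dissolved in DMSO. Absorbance read at 540 nm; viability given as percent of control.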

SMILES | IC50 (BV-2) | Activity (Mus musculus)
COc1c(C)c(O)c(Cc2c(O)cc(O)c3c2O[C@H](c2ccc(O)c(O)c2)[C@@H](O)C3)c(O)c1C(=O)C(C)C | 54.6 µM | Non-Toxic
CCCC(=O)c1c(O)c(Cc2c(O)cc(O)c3c2O[C@H](c2ccc(O)c(O)c2)[C@@H](O)[C@@H]3c2c(O)cc(O)c3c2O[C@H](c2ccc(O)c(O)c2)[C@H](O)C3)c(O)c(C)c1OC | 43.6 to 52.4 µM | Non-Toxic
CCC(C)C(=O)c1c(O)c(Cc2c(O)cc(O)c3c2O[C@H](c2ccc(O)c(O)c2)[C@@H](O)C3)c(O)c(C)c1OC (stereo partly specified) | 60.4 µM | Non-Toxic
COC(=O)[C@@H](N)CCCNC(=N)N[N+](=O)[O-] [L-NAME] | 24.7 µM | 

Now from value to molecule, other results behind:

IC50 (BV-2) | SMILES | Activity (Mus musculus)
38.1 to 43.6 µM | CCCC(=O)c1c(O)c(Cc2c(O)cc(O)c3c2O[C@H](c2ccc(O)c(O)c2)[C@@H](O)C3)c(O)c(C)c1OC | Non-Toxic
38.1 µM | COc1c(C)c(O)c(Cc2c(O)cc(O)c3c2O[C@H](c2ccc(O)c(O)c2)[C@@H](O)[C@@H]3c2c(O)cc(O)c3c2O[C@H](c2ccc(O)c(O)c2)[C@H](O)C3)c(O)c1C(=O)C(C)C | Non-Toxic
